These molecules were tested against Thymidine phosphorylase (Escherichia coli K-12) (UniProt P07650) (assay: Ratio of 7-deazaxanthine IC50 to compound IC50 for Escherichia coli thymidine phosphorylase using […] as substrate after 10 mins by spectrophotometric analysis).
Thymidine phosphorylase (Escherichia coli K-12), sequence (P07650 whole entry, looked up): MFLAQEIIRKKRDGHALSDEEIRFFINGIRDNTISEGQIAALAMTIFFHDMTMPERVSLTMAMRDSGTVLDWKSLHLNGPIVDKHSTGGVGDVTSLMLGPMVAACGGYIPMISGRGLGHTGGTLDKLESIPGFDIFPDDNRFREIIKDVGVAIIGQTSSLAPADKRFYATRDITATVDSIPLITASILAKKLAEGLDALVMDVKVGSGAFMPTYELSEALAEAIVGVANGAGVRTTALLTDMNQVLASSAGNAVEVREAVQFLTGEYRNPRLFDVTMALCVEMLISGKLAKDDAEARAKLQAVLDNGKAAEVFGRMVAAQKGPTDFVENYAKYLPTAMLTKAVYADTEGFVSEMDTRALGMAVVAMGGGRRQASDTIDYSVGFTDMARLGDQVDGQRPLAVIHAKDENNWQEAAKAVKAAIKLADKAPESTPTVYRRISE

| SMILES | Ratio IC50 |
| --- | --- |
| COc1ccc([N+](=O)[O-])cc1NCn1nc(-c2ccc(C)cc2)oc1=S | 2.5 |

What follows are molecules tested against Thymidine phosphorylase (Escherichia coli K-12, UniProt P07650) (assay: Inhibition of Escherichia coli thymidine phosphorylase using […] as substrate after 10 mins by spectrophotometric analysis).
Thymidine phosphorylase, sequence (P07650 whole entry): as the sequence (P07650 whole entry, looked up) above
Method in brief: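 Commercial E. coli TP in potassium phosphate buffer, pH 7.4, with […] substrate (1.5 mM stock). Test material incubated with the reaction mix for 10 min at 25 °C. Absorbance at 290 nm then read continuously at 10, 20 and 30 min. Substrate-free blanks were subtracted. Run in triplicate; IC50 given as mean ± SEM of three independent experiments.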

| SMILES | IC50 [µM] |
| --- | --- |
| COc1cc(-c2nn(CNc3ccccc3C)c(=S)o2)cc(OC)c1OC | 117 |
| S=c1oc(-c2ccccc2)nn1CNc1ccccc1Cl | 118 |
| Cc1ccc(-c2nn(CNc3ccc(C)c(C)c3)c(=S)o2)cc1 | 83.2 |
| Cc1ccc(-c2nn(CNc3ccc(Cl)c(Cl)c3)c(=S)o2)cc1 | 134 |
| Cc1ccccc1NCn1nc(-c2ccc(Cl)cc2)oc1=S | 58.2 |
| COc1ccc([N+](=O)[O-])cc1NCn1nc(-c2ccc(C)cc2)oc1=S | 14.4 |
| Cc1ccc(-c2nn(CNc3cccc(C)c3C)c(=S)o2)cc1 | 23.7 |
| S=c1oc(-c2ccc(Cl)cc2)nn1CNc1ccccc1Cl | 46.4 |
| COc1cccc(NCn2nc(-c3ccccc3)oc2=S)c1 | 40.6 |
| Cc1ccc(NCn2nc(-c3ccccc3)oc2=S)cc1C | 40.6 |

The remaining molecules from weak to strong by IC50, led by results:

| IC50 [µM] | SMILES |
| --- | --- |
| 173 | S=c1oc(-c2ccc(Cl)cc2)nn1CNc1ccc(Br)cc1 |
| 130 | Oc1ccccc1-c1nn(CNc2ccccc2Cl)c(=S)o1 |
| 104 | Cc1ccc(-c2nn(CNc3ccccc3)c(=S)o2)cc1 |
| 88.7 | COc1ccccc1NCn1nc(-c2ccc(Cl)cc2)oc1=S |
| 87.2 | COc1ccccc1NCn1nc(-c2ccccc2)oc1=S |
| 84.4 | COc1cccc(NCn2nc(-c3ccc(C)cc3)oc2=S)c1 |
| 69.3 | COc1cc(-c2nn(CNCCc3ccccc3)c(=S)o2)cc(OC)c1OC |
| 54.7 | Cc1ccc(NCn2nc(-c3ccc(C)cc3)oc2=S)cc1 |
| 26.3 | S=c1oc(-c2ccccc2Br)nn1CNc1ccc(Br)cc1 |
| 21.8 | S=c1oc(-c2ccccc2Br)nn1CNc1ccccc1Cl |
| 17.6 | COc1ccccc1NCn1nc(-c2ccccc2Br)oc1=S |
